# Assay results as given in ChEMBL document CHEMBL1127473, “Estrone sulfamates: potent inhibitors of estrone sulfatase with therapeutic potential” (J Med Chem, 1994).
# Calls of active or inactive are those of the source. The calls are words filed in the database; no cut-off is given here.
# Tests used:
# Steryl-sulfatase = target: T1, Steryl-sulfatase (Homo sapiens, UniProt P08842); assay: Tested for inhibition of estrone sulfatase in placental microsomal preparation (100000 g pellet) using substrate concentration of 20 uM; assay type: microsomes, Placenta
# T1 sequence (P08842 whole entry): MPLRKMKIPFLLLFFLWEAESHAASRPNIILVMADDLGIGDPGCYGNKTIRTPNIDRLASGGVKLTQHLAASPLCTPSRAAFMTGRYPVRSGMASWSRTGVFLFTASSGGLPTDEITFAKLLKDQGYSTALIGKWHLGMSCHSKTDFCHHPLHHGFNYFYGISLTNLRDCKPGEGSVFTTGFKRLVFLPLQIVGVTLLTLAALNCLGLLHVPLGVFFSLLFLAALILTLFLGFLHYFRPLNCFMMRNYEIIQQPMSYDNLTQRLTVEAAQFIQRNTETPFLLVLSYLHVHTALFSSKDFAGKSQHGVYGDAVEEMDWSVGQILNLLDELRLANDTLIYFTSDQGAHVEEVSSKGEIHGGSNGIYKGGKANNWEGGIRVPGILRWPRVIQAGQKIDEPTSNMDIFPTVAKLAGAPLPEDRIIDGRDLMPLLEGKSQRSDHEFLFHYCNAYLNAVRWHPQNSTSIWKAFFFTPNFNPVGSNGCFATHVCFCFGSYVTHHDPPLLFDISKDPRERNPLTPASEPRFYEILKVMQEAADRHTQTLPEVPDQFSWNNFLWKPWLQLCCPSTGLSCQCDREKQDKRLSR
# Procedure, shortened: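 Placental microsomal preparation (100 000-g pellet) assayed with saturating [3H]estrone sulfate substrate (20 μM); IC50 derived for sulfatase inhibition.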
# [1] = target: T2, Steryl-sulfatase (Homo sapiens) (UniProt P08842); assay: Tested for inhibition of estrone sulfatase in MCF-7 breast cancer cells using 2 nM substrate concentration at 10 uM; assay type: cell-based; conditions: MCF7
# T2 sequence (whole entry): T1 sequence (P08842 whole entry)
# [2] = target: T2, Steryl-sulfatase (Homo sapiens); assay: Tested for inhibition of estrone sulfatase in MCF-7 breast cancer cells using 2 nM substrate concentration at 1 uM; assay type: cell-based; conditions: MCF7
# [3] = target: T2, Steryl-sulfatase (Homo sapiens); assay: Tested for inhibition of estrone sulfatase in MCF-7 breast cancer cells using 2 nM substrate concentration at 0.1 uM; assay type: cell-based; conditions: MCF7
# [4] = target: T2, Steryl-sulfatase (Homo sapiens); assay: Tested for inhibition of estrone sulfatase in MCF-7 breast cancer cells using 2 nM substrate concentration at 10 uM; NI=No inhibition; assay type: cell-based; conditions: MCF7
# [5] = target: T2, Steryl-sulfatase (Homo sapiens); assay: Tested for inhibition of estrone sulfatase in MCF-7 breast cancer cells using 2 nM substrate concentration at 1 uM; NI=No inhibition; assay type: cell-based; conditions: MCF7
# [6] = target: T2, Steryl-sulfatase (Homo sapiens); assay: Tested for enzyme activity recovered after 20h in MCF-7 breast cancer cells at 1 uM; conditions: MCF7
# [7] = target: T2, Steryl-sulfatase (Homo sapiens); conditions: MCF7; 1 uM
SMILES,inhibition [1] [%],inhibition [2] [%],inhibition [4],inhibition [5],% activity recovered [6] [%],IC50 (Steryl-sulfatase) [µM],inhibition [3] [%],% activity recovered [7]
CSP(=O)(O)Oc1ccc2c(c1)CC[C@@H]1[C@@H]2CC[C@]2(C)C(=O)CC[C@@H]12,96,74,–,–,–,43,52,–
"CN(C)S(=O)(=O)Oc1ccc2c(c1)CCC1[C@@H]2CC[C@]2(C)C(=O)CC[C@@H]12 (single isomer, unassigned)",90,87,–,–,80,–,79,–
"CNS(=O)(=O)Oc1ccc2c(c1)CCC1[C@@H]2CC[C@]2(C)C(=O)CC[C@@H]12 (single isomer, unassigned)",93,87,–,–,> 50,–,–,–
"C[C@]12CC[C@@H]3c4ccc(OS(N)(=O)=O)cc4CCC3[C@@H]1CCC2=O (single isomer, unassigned) [EMATE]",> 99,> 99,–,–,–,0.08,> 99,inactive

# The next lines start with results.
inhibition [1] [%],inhibition [2] [%],inhibition [4],inhibition [5],% activity recovered [6] [%],SMILES,IC50 (Steryl-sulfatase) [µM],inhibition [3] [%],% activity recovered [7]
–,–,inactive,inactive,–,CN(C)S(=O)(=O)Oc1ccc2c(c1)CCCC2,–,–,–
22,–,–,–,–,CNS(=O)(=O)Oc1ccc2c(c1)CCCC2,–,–,–
97,47,–,–,–,NS(=O)(=O)Oc1ccc2c(c1)CCCC2,–,–,–
